# In ChEMBL document CHEMBL1641558, “A novel series of potent and selective EP(4) receptor ligands: facile modulation of agonism and antagonism” (Bioorg Med Chem Lett, 2011):
# Biological target: T1, Prostaglandin E2 receptor EP4 subtype (Homo sapiens, UniProt P35408)
# Test: Antagonist activity at human prostanoid EP4 receptor expressed in HEK293 cells assessed as inhibition of PGE2-induced cAMP accumulation by scintillation proximity assay
# Type: functional, cell-based
# Settings: not given
# In short: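 HEK293 cells expressing EP4 receptors. Antagonism is read as inhibition of PGE2-evoked rise in intracellular cAMP, reported as IC50. Agonism is read as cAMP elevation in the same cells without PGE2, reported as EC50.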
# T1 sequence (P35408 whole entry): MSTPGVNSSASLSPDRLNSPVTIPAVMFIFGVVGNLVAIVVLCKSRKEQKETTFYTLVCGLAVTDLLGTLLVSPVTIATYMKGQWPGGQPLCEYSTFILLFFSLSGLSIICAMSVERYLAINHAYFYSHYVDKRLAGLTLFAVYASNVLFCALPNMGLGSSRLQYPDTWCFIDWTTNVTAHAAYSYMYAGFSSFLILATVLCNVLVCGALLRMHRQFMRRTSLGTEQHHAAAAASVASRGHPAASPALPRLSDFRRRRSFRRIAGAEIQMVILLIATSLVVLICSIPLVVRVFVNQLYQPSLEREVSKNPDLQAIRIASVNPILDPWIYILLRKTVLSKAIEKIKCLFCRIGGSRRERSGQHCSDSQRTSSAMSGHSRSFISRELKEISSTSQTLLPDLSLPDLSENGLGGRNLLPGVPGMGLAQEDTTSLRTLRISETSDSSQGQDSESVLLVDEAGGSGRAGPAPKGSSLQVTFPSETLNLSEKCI
row,IC50 [nM],SMILES
1,6.2,C[C@H](NC(=O)c1cccc2c1N(Cc1ccc(F)cc1)CC2)c1ccc(C(=O)O)cc1
2,212,C[C@H](NC(=O)c1cccc2c1N(Cc1cccc(C#N)c1)CC2)c1ccc(C(=O)O)cc1
3,7.3,C[C@H](NC(=O)c1cccc2c1N(Cc1ccc(C#N)cc1)CC2)c1ccc(C(=O)O)cc1
4,2.1,C[C@H](NC(=O)c1cc(F)cc2c1N(Cc1ccc(C(F)(F)F)cc1)CC2)c1ccc(C(=O)O)cc1
5,4.7,C[C@H](NC(=O)c1cccc2c1N(Cc1ccc(C(F)(F)F)cc1Br)CC2)c1ccc(C(=O)O)cc1
6,0.92,C[C@H](NC(=O)c1cccc2c1N(Cc1ccc(Cl)cc1)CC2)c1ccc(C(=O)O)cc1

# Test system: not listed separately
# Test: Bioavailability in rat at 20 mg/kg, po and 5 mg/kg, iv
# Type: ADME, organism-based
# Settings: in vivo
# In short: (§1)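 Rat pharmacokinetics with potassium salts, given 20 mg/kg orally in 0.5% methocel and 5 mg/kg intravenously in 60% PEG 200. Half-life, oral bioavailability and clearance derived from these dosings.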
row,bioavailability [%],SMILES
1,102,C[C@H](NC(=O)c1cccc2c1N(Cc1ccc(Cl)cc1)CC2)c1ccc(C(=O)O)cc1

# Species: Homo sapiens
# Test: Selectivity ratio of Ki for human prostanoid EP2 receptor to Ki for human prostanoid EP4
# Settings: not given
row,Ratio Ki,SMILES
1,488,C[C@H](NC(=O)c1cccc2c1N(Cc1ccc(F)cc1)CC2)c1ccc(C(=O)O)cc1
2,582,C[C@H](NC(=O)c1cccc2c1N(Cc1cccc(C#N)c1)CC2)c1ccc(C(=O)O)cc1
3,603,C[C@H](NC(=O)c1cccc2c1N(Cc1ccc(C#N)cc1)CC2)c1ccc(C(=O)O)cc1
4,> 1000,C[C@H](NC(=O)c1cc(F)cc2c1N(Cc1ccc(C(F)(F)F)cc1)CC2)c1ccc(C(=O)O)cc1
5,795,C[C@H](NC(=O)c1cccc2c1N(Cc1ccc(C(F)(F)F)cc1Br)CC2)c1ccc(C(=O)O)cc1
6,> 1000,C[C@H](NC(=O)c1cccc2c1N(Cc1ccc(Cl)cc1)CC2)c1ccc(C(=O)O)cc1

# Species: Homo sapiens
# Test: Selectivity ratio of Ki for human prostanoid EP3 receptor to Ki for human prostanoid EP4
# Settings: not given
row,Ratio Ki,SMILES
1,> 1000,C[C@H](NC(=O)c1cccc2c1N(Cc1ccc(F)cc1)CC2)c1ccc(C(=O)O)cc1
2,> 1000,C[C@H](NC(=O)c1cccc2c1N(Cc1cccc(C#N)c1)CC2)c1ccc(C(=O)O)cc1
3,> 1000,C[C@H](NC(=O)c1cccc2c1N(Cc1ccc(C#N)cc1)CC2)c1ccc(C(=O)O)cc1
4,> 1000,C[C@H](NC(=O)c1cc(F)cc2c1N(Cc1ccc(C(F)(F)F)cc1)CC2)c1ccc(C(=O)O)cc1
5,> 1000,C[C@H](NC(=O)c1cccc2c1N(Cc1ccc(C(F)(F)F)cc1Br)CC2)c1ccc(C(=O)O)cc1
6,> 1000,C[C@H](NC(=O)c1cccc2c1N(Cc1ccc(Cl)cc1)CC2)c1ccc(C(=O)O)cc1

# Biological target: T1, Prostaglandin E2 receptor EP4 subtype
# Test: Displacement of [3H]PGE2 from human prostanoid EP4 receptor expressed in HEK293-EBNA cells after 60 mins by scintillation counting
# Type: cell-based
# Settings: not given
row,Ki [nM],SMILES
1,1.8,C[C@H](NC(=O)c1cccc2c1N(Cc1ccc(F)cc1)CC2)c1ccc(C(=O)O)cc1
2,7.5,C[C@H](NC(=O)c1cccc2c1N(Cc1cccc(C#N)c1)CC2)c1ccc(C(=O)O)cc1
3,3.1,C[C@H](NC(=O)c1cccc2c1N(Cc1ccc(C#N)cc1)CC2)c1ccc(C(=O)O)cc1
4,0.37,C[C@H](NC(=O)c1cc(F)cc2c1N(Cc1ccc(C(F)(F)F)cc1)CC2)c1ccc(C(=O)O)cc1
5,6.7,C[C@H](NC(=O)c1cccc2c1N(Cc1ccc(C(F)(F)F)cc1Br)CC2)c1ccc(C(=O)O)cc1
6,0.44,C[C@H](NC(=O)c1cccc2c1N(Cc1ccc(Cl)cc1)CC2)c1ccc(C(=O)O)cc1

# Species: Homo sapiens
# Test: Selectivity ratio of Ki for human prostanoid EP1 receptor to Ki for human prostanoid EP4
# Settings: not given
row,Ratio Ki,SMILES
1,> 1000,C[C@H](NC(=O)c1cccc2c1N(Cc1ccc(F)cc1)CC2)c1ccc(C(=O)O)cc1
2,> 1000,C[C@H](NC(=O)c1cccc2c1N(Cc1cccc(C#N)c1)CC2)c1ccc(C(=O)O)cc1
3,> 1000,C[C@H](NC(=O)c1cccc2c1N(Cc1ccc(C#N)cc1)CC2)c1ccc(C(=O)O)cc1
4,> 1000,C[C@H](NC(=O)c1cc(F)cc2c1N(Cc1ccc(C(F)(F)F)cc1)CC2)c1ccc(C(=O)O)cc1
5,> 1000,C[C@H](NC(=O)c1cccc2c1N(Cc1ccc(C(F)(F)F)cc1Br)CC2)c1ccc(C(=O)O)cc1
6,> 1000,C[C@H](NC(=O)c1cccc2c1N(Cc1ccc(Cl)cc1)CC2)c1ccc(C(=O)O)cc1

# Species: Homo sapiens
# Test: Selectivity ratio of Ki for human prostanoid FP receptor to Ki for human prostanoid EP4
# Settings: not given
row,Ratio Ki,SMILES
1,> 1000,C[C@H](NC(=O)c1cccc2c1N(Cc1ccc(F)cc1)CC2)c1ccc(C(=O)O)cc1
2,> 1000,C[C@H](NC(=O)c1cccc2c1N(Cc1cccc(C#N)c1)CC2)c1ccc(C(=O)O)cc1
3,> 1000,C[C@H](NC(=O)c1cccc2c1N(Cc1ccc(C#N)cc1)CC2)c1ccc(C(=O)O)cc1
4,> 1000,C[C@H](NC(=O)c1cc(F)cc2c1N(Cc1ccc(C(F)(F)F)cc1)CC2)c1ccc(C(=O)O)cc1
5,> 1000,C[C@H](NC(=O)c1cccc2c1N(Cc1ccc(C(F)(F)F)cc1Br)CC2)c1ccc(C(=O)O)cc1
6,> 1000,C[C@H](NC(=O)c1cccc2c1N(Cc1ccc(Cl)cc1)CC2)c1ccc(C(=O)O)cc1

# Test system: not listed separately
# Test: Clearance in rat at 20 mg/kg, po and 5 mg/kg, iv
# Type: ADME, organism-based
# Settings: in vivo
# In short: as §1
row,clearance [mL/min/kg],SMILES
1,9,C[C@H](NC(=O)c1cccc2c1N(Cc1ccc(Cl)cc1)CC2)c1ccc(C(=O)O)cc1

# Species: Homo sapiens
# Test: Selectivity ratio of Ki for human prostanoid TP receptor to Ki for human prostanoid EP4
# Settings: not given
row,Ratio Ki,SMILES
1,> 1000,C[C@H](NC(=O)c1cccc2c1N(Cc1ccc(F)cc1)CC2)c1ccc(C(=O)O)cc1
2,> 1000,C[C@H](NC(=O)c1cccc2c1N(Cc1cccc(C#N)c1)CC2)c1ccc(C(=O)O)cc1
3,> 1000,C[C@H](NC(=O)c1cccc2c1N(Cc1ccc(C#N)cc1)CC2)c1ccc(C(=O)O)cc1
4,> 1000,C[C@H](NC(=O)c1cc(F)cc2c1N(Cc1ccc(C(F)(F)F)cc1)CC2)c1ccc(C(=O)O)cc1
5,> 1000,C[C@H](NC(=O)c1cccc2c1N(Cc1ccc(C(F)(F)F)cc1Br)CC2)c1ccc(C(=O)O)cc1
6,> 1000,C[C@H](NC(=O)c1cccc2c1N(Cc1ccc(Cl)cc1)CC2)c1ccc(C(=O)O)cc1

# Species: Homo sapiens
# Test: Selectivity ratio of Ki for human prostanoid DP receptor to Ki for human prostanoid EP4
# Settings: not given
row,Ratio Ki,SMILES
1,907,C[C@H](NC(=O)c1cccc2c1N(Cc1ccc(F)cc1)CC2)c1ccc(C(=O)O)cc1
2,> 1000,C[C@H](NC(=O)c1cccc2c1N(Cc1cccc(C#N)c1)CC2)c1ccc(C(=O)O)cc1
3,916,C[C@H](NC(=O)c1cccc2c1N(Cc1ccc(C#N)cc1)CC2)c1ccc(C(=O)O)cc1
4,> 1000,C[C@H](NC(=O)c1cc(F)cc2c1N(Cc1ccc(C(F)(F)F)cc1)CC2)c1ccc(C(=O)O)cc1
5,88,C[C@H](NC(=O)c1cccc2c1N(Cc1ccc(C(F)(F)F)cc1Br)CC2)c1ccc(C(=O)O)cc1
6,> 1000,C[C@H](NC(=O)c1cccc2c1N(Cc1ccc(Cl)cc1)CC2)c1ccc(C(=O)O)cc1

# Test system: not listed separately
# Test: Half life in rat at 20 mg/kg, po and 5 mg/kg, iv
# Type: ADME, organism-based
# Settings: in vivo
# In short: as §1
row,half-life [h],SMILES
1,4.7,C[C@H](NC(=O)c1cccc2c1N(Cc1ccc(Cl)cc1)CC2)c1ccc(C(=O)O)cc1

# Species: Homo sapiens
# Test: Selectivity ratio of Ki for human prostanoid IP receptor to Ki for human prostanoid EP4
# Settings: not given
row,Ratio Ki,SMILES
1,> 1000,C[C@H](NC(=O)c1cccc2c1N(Cc1ccc(F)cc1)CC2)c1ccc(C(=O)O)cc1
2,> 1000,C[C@H](NC(=O)c1cccc2c1N(Cc1cccc(C#N)c1)CC2)c1ccc(C(=O)O)cc1
3,> 1000,C[C@H](NC(=O)c1cccc2c1N(Cc1ccc(C#N)cc1)CC2)c1ccc(C(=O)O)cc1
4,> 1000,C[C@H](NC(=O)c1cc(F)cc2c1N(Cc1ccc(C(F)(F)F)cc1)CC2)c1ccc(C(=O)O)cc1
5,> 1000,C[C@H](NC(=O)c1cccc2c1N(Cc1ccc(C(F)(F)F)cc1Br)CC2)c1ccc(C(=O)O)cc1
6,> 1000,C[C@H](NC(=O)c1cccc2c1N(Cc1ccc(Cl)cc1)CC2)c1ccc(C(=O)O)cc1
